Data from ChEMBL document CHEMBL1126153, “Synthesis and biological activity of certain alkyl 5-(alkoxycarbonyl)-1H-benzimidazole-2-carbamates and related derivatives: a new class of potential antineoplastic and antifilarial agents” (J Med Chem, 1992).

Columns and labels:
L1210 [1] = assay: In vitro test against L1210 murine leukemia cell growth rate at 10 uM concentration; format: functional, Mus musculus
How it was run: (§1)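 L1210 cells were grown in static suspension culture in Fischer's medium with test compound, and counted twice daily over 3 days. Growth rate is the control population doubling time (average 12 h) divided by the treated doubling time, as a % of control. The IC50 is the concentration that reduces the growth rate to 50% of control.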

Brugia pahangi [2] = assay: Antifilarial activity measured against the adult worms of Brugia pahangi in jirds by subcutaneous administration; set-up: concentration or dose not given beside the values
L1210 [3] = assay: Compound was tested in vitro against L1210 murine leukemia cell growth rate at a concentration of 100 uM; format: functional, Mus musculus; how it was run: as §1
L1210 [4] = assay: Compound was tested in vitro for its inhibitory activity against L1210 murine leukemia cell growth at a concentration of 100 uM; format: functional, cell-based; details: Mus musculus; how it was run: as §1
L1210 [5] = assay: In vitro for its inhibitory activity against L1210 murine leukemia cell growth; format: functional, cell-based; details: Mus musculus; how it was run: as §1
Brugia pahangi [6] = assay: Antifilarial activity measured against the adult worms of Brugia pahangi in jirds by subcutaneous administration; format: functional; set-up: concentration or dose not given beside the values
How it was run: (§2)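 Jirds carrying implanted adult worms (three to five per group) were dosed once daily for 5 consecutive days, or on day 1 only where noted. Dosing was subcutaneous or oral, with drug as a solution or suspension in aqueous 1% (hydroxyethyl)cellulose plus 0.1% Tween 80. Survivors were necropsied 55 to 70 days after the first dose and searched for adult worms. Counts are given as % of control.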

Brugia pahangi [7] = assay: Antifilarial activity was measured against the adult worms of Brugia pahangi in jirds by subcutaneous administration at a dose of 12.5 mg/kg/day; format: functional; how it was run: as §2
Brugia pahangi [8] = assay: Antifilarial activity was measured against the adult worms of Brugia pahangi in jirds by subcutaneous administration at a dose of 1.6 mg/kg/day; format: functional; how it was run: as §2
Brugia pahangi [9] = assay: Antifilarial activity was measured against the adult worms of Brugia pahangi in jirds by subcutaneous administration at a dose of 6.2 mg/kg/day; format: functional; how it was run: as §2
Homo sapiens [10] = species on record: Homo sapiens; assay: Compound was tested in vitro for its inhibitory activity against human epidermoid carcinoma cell (H. Ep. 2) growth at a concentration of 10 uM; format: functional; details: HEp-2
Brugia pahangi [11] = assay: Antifilarial activity was measured against the adult worms of Brugia pahangi in jirds by oral administration at a dose of 100 mg/kg/day; format: functional; how it was run: as §2
Homo sapiens [12] = species on record: Homo sapiens; assay: Compound was tested in vitro against human epidermoid carcinoma cell (H. Ep. 2) growth rate at a concentration of 10 uM; format: functional
Brugia pahangi [13] = assay: Antifilarial activity was measured against the adult worms of Brugia pahangi in jirds by subcutaneous administration at a dose of 25 mg/kg/day
Brugia pahangi [14] = assay: Antifilarial activity was measured against the adult worms of Brugia pahangi in jirds by subcutaneous administration at a dose of 50 mg/kg/day; format: functional; how it was run: as §2
Acanthocheilonema viteae [15] = assay: Antifilarial activity was measured against the adult worms of Acanthocheilonema viteae in jirds by oral administration at a dose of 100 mg/kg/5 days; format: functional; how it was run: as §2
Brugia pahangi [16] = assay: Antifilarial activity was measured against the adult worms of Brugia pahangi in jirds by subcutaneous administration at a dose of 100 mg/kg/day; format: functional; how it was run: as §2
Brugia pahangi [17] = assay: Antifilarial activity was measured against the adult worms of Brugia pahangi in jirds by subcutaneous administration at a concentration of 100 mg/kg/day
Acanthocheilonema viteae [18] = assay: Antifilarial activity was measured against the adult worms of Acanthocheilonema viteae in jirds by oral administration at a concentration of 100 mg/kg/day; format: functional; how it was run: as §2
Acanthocheilonema viteae [19] = assay: Antifilarial activity was measured against the adult worms of Acanthocheilonema viteae in jirds by subcutaneous administration at a concentration of 50 mg/kg/day; format: functional; how it was run: as §2
Brugia pahangi [20] = assay: Antifilarial activity was measured against the adult worms of Brugia pahangi in jirds by subcutaneous administration at a dose of 6.5 mg/kg/day; format: functional; how it was run: as §2
Acanthocheilonema viteae [21] = assay: Antifilarial activity was measured against the adult worms of Acanthocheilonema viteae in jirds by subcutaneous administration at a dose of 15.6 mg/kg/5 days; format: functional; details: in the assay text read “1.56 mg/kg/5 days” for “15.6 mg/kg/5 days”; how it was run: as §2
Brugia pahangi [22] = assay: Antifilarial activity was measured against the adult worms of Brugia pahangi in jirds by subcutaneous administration at a concentration of 25 mg/Kg/day
Brugia pahangi [23] = assay: Antifilarial activity was measured against the adult worms of Brugia pahangi in jirds by subcutaneous administration at a dose of 25 mg/Kg/day; format: functional; how it was run: as §2
Brugia pahangi [24] = assay: Antifilarial activity was measured against the adult worms of Brugia pahangi in jirds by subcutaneous administration at a concentration of 12.5 mg/Kg/day
Brugia pahangi [25] = assay: Antifilarial activity was measured against the adult worms of Brugia pahangi in jirds by subcutaneous administration at a dose of 6.2 mg/Kg/day; format: functional; how it was run: as §2
Brugia pahangi [26] = assay: Antifilarial activity was measured against the adult worms of Brugia pahangi in jirds by subcutaneous administration at a dose of 100 mg/Kg/day; format: functional; how it was run: as §2

SMILES | Control (L1210 [1]) [%] | Control (Brugia pahangi [2]) [%] | IC50 (L1210 [5]) [nM] | Control (Brugia pahangi [6]) [%] | also measured
COC(=O)Nc1nc2cc(C(=O)Nc3ccc(F)cc3)ccc2[nH]1 | 92 | 67 | – | – | –
COC(=O)Nc1nc2cc(C(=O)N3CCOCC3)ccc2[nH]1 | – | – | – | – | Control (L1210 [3]): 0%; IC50 (L1210 [4]): 60000 nM
COC(=O)Nc1nc2cc(C(=O)OCCC(C)CC(C)(C)C)ccc2[nH]1 (stereo unspecified) | 0 | – | 740 | 85 | –
COC(=O)Nc1nc2cc(C(=O)OC(C)C)ccc2[nH]1 | 0 | 0 | 700 | – | Control (Brugia pahangi [7]): 0%; Control (Brugia pahangi [8]): 51%; Control (Brugia pahangi [9]): 18%; IC50 (Homo sapiens [10]): 220 nM; Control (Brugia pahangi [11]): 100%; Control (Homo sapiens [12]): 0%
CCNC(=O)c1ccc2[nH]c(NC(=O)OC)nc2c1 | 41 | – | 10000 | – | Control (Brugia pahangi [13]): 0%; Control (Brugia pahangi [14]): 0%; Control (Acanthocheilonema viteae [15]): 80%; Control (Brugia pahangi [16]): 0%; IC50 (Homo sapiens [10]): 6000 nM; Control (Brugia pahangi [11]): 89%; Control (Homo sapiens [12]): 0%
O=C(Nc1nc2cc(C(=O)OCC3CC3)ccc2[nH]1)OCC1CC1 | 24 | – | 2200 | 72 | –
CCOC(=O)Nc1nc2cc(C(=O)O)ccc2[nH]1 | – | – | – | 90 | Control (L1210 [3]): 100%
CCCOC(=O)c1ccc2[nH]c(NC(=O)OC)nc2c1 | 38 | – | 7400 | – | Control (Brugia pahangi [17]): 100%
COC(=O)Nc1nc2cc(C(=O)OCc3cccs3)ccc2[nH]1 | 93 | – | – | 71 | IC50 (Homo sapiens [10]): 2300 nM; Control (Homo sapiens [12]): 0%
COC(=O)Nc1nc2cc(C(=O)N3CCN(C(=O)N(C)C)CC3)ccc2[nH]1 | – | 94 | – | – | –
CCN(CC)C(=O)N1CCN(C(=O)c2ccc3[nH]c(NC(=O)OC)nc3c2)CC1 | 100 | 100 | – | – | –
COC(=O)Nc1nc2cc(C(=O)OCc3ccc(F)cc3)ccc2[nH]1 | – | – | – | 83 | –
COC(=O)Nc1nc2cc(C(=O)N3CCN(C)CC3)ccc2[nH]1 | 100 | – | – | – | Control (Brugia pahangi [17]): 101%
CCOC(=O)Nc1nc2cc(C(=O)OCC)ccc2[nH]1 | 0 | – | 760 | 62 | IC50 (Homo sapiens [10]): 290 nM; Control (Homo sapiens [12]): 0%
COC(=O)Nc1nc2cc(C(=O)N3CCNCC3)ccc2[nH]1 | – | 55 | – | – | –
COC(=O)Nc1nc2cc(C(=O)N(C)C)ccc2[nH]1 | 88 | 95 | – | – | –
COC(=O)Nc1nc2cc(NC(=O)c3cccc(F)c3)ccc2[nH]1 | 100 | – | – | – | –

SMILES | Control (L1210 [1]) [%] | Control (Brugia pahangi [2]) [%] | IC50 (L1210 [5]) [nM] | Control (Brugia pahangi [6]) [%] | also measured
COC(=O)Nc1nc2cc(C(=O)OCC3CC3)ccc2[nH]1 | 45 | – | 6900 | 69 | –
COC(=O)Nc1nc2cc(C(=O)OCCC(C)C)ccc2[nH]1 | 60 | – | 10000 | 69 | –
COC(=O)Nc1nc2cc(C(=O)Nc3ccc(C(F)(F)F)cc3)ccc2[nH]1 | 100 | 77 | – | – | –
C#CCOC(=O)c1ccc2[nH]c(NC(=O)OC)nc2c1 | 58 | – | 10000 | 79 | –
COC(=O)Nc1nc2cc(NC(=O)c3ccccc3F)ccc2[nH]1 | – | 116 | – | – | Control (L1210 [3]): 0%; IC50 (L1210 [4]): 14000 nM
COC(=O)Nc1nc2cc(C(=O)NCC(C)(C)C)ccc2[nH]1 | 48 | 50 | 8600 | – | Control (Brugia pahangi [17]): 0%; Control (Acanthocheilonema viteae [18]): 54%; Control (Acanthocheilonema viteae [19]): 0%
CC(C)OC(=O)Nc1nc2cc(C(=O)OC(C)C)ccc2[nH]1 | 0 | – | 730 | 87 | IC50 (Homo sapiens [10]): 390 nM; Control (Homo sapiens [12]): 0%
COC(=O)Nc1nc2cc(C(=O)NC(C)C)ccc2[nH]1 | 0 | – | 2000 | 0 | Control (Brugia pahangi [20]): 4%; Control (Brugia pahangi [7]): 0%; Control (Brugia pahangi [8]): 94%; Control (Acanthocheilonema viteae [21]): 57%; IC50 (Homo sapiens [10]): 1600 nM; Control (Brugia pahangi [11]): 110%; Control (Homo sapiens [12]): 0%
COC(=O)Nc1nc2cc(NC(=O)c3ccc(F)cc3)ccc2[nH]1 | – | 133 | – | – | –
COC(=O)Nc1nc2cc(C(=O)OC)ccc2[nH]1 | 50 | – | 5000 | – | Control (Brugia pahangi [22]): 4%; Control (Brugia pahangi [23]): 53%; Control (Brugia pahangi [24]): 12%; Control (Brugia pahangi [25]): 79%; IC50 (Homo sapiens [10]): 1100 nM; Control (Homo sapiens [12]): 0%
COC(=O)Nc1nc2cc(C(=O)O)ccc2[nH]1 | 100 | – | – | – | Control (Brugia pahangi [26]): 0%
C=CCOC(=O)c1ccc2[nH]c(NC(=O)OC)nc2c1 | 75 | – | > 10000 | 87 | –
COC(=O)Nc1nc2cc(C(=O)OCC(C)(C)C)ccc2[nH]1 | – | – | – | 82 | –
CCCOC(=O)Nc1nc2cc(C(=O)OCCC)ccc2[nH]1 | 36 | – | 8200 | 85 | –
CCOC(=O)c1ccc2[nH]c(NC(=O)OC)nc2c1 | 0 | – | 2800 | 0 | Control (Brugia pahangi [7]): 6%; Control (Brugia pahangi [8]): 100%; IC50 (Homo sapiens [10]): 240 nM; Control (Homo sapiens [12]): 0%
COC(=O)Nc1nc2cc(C(=O)c3cccs3)ccc2[nH]1 [NOCODAZOLE] | 0 | – | 38 | – | IC50 (Homo sapiens [10]): 33 nM; Control (Homo sapiens [12]): 0%
